# High-throughput results: PubChem, several laboratories
# TAAR1 ag: human TAAR1 agonism; CHO RD-HGA16 TAAR1, Fluo-8 calcium fluorescence; vehicle wells 0%, saturating PEA agonist 100%; AID 624467; activation, % at 3 µM; 360,000 compounds, 0.99% hits;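 active = activation above the mean activation of all test compounds in the run plus 3 SD, cut at about 38% in these data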
# Target sequence (Q96RJ0 whole entry, looked up): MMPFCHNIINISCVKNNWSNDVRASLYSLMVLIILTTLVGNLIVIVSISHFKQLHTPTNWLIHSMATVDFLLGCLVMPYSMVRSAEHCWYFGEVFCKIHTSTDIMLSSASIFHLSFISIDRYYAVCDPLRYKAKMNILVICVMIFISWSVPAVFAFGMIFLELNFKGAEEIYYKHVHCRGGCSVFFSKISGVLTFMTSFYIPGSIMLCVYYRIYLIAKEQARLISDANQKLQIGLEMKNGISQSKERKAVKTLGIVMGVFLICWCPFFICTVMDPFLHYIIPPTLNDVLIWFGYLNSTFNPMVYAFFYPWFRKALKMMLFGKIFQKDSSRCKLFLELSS
#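 Test system: RD-HGA16 (CHO) cells co-expressing Gα16 and hTAAR1; dosing: one-point dosing at 3 µM (nominal); timing: 17-24 h seeding, 75 min 37 °C dye, 30 min RT; signal: kinetic Fluo-8 calcium fluorescence; read-out basis: % activation relative to PEA EC100 response; controls: DMSO and PEA EC100; replicates: n 1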
# TAAR1 antagonist: antagonists of human TAAR1. CHO RD-HGA16 TAAR1, Fluo-8 calcium fluorescence, antagonist. inhibition, % at 3 µM. Q96RJ0. 360,000 compounds, 1.5% hits;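 active = inhibition above a per-plate cutoff, the mean inhibition of test compounds on that plate plus 3 SD, cut at about 49% in these data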;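 also: 0% = DMSO plus EC80 beta-PEA response and 100% = DMSO alone without agonist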
#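 Assay system: RD-HGA16 CHO cells with stable hTAAR1 and Gα16 / Reagent: EC80 β-phenethylamine stimulus / Doses: 3 µM, single point / Timing: dye loading 75 min at 37 °C, then 30 min room temperature / Measured by: Fluo-8 intracellular calcium dye fluorescence, real-time kinetic reads / Controls: vehicle wells and EC80 agonist wells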
# Rce1 inhib: yeast Ras-converting enzyme inhibition; calls only; AID 2563; 290,000 compounds, 0.27% hits; yeast membranes, quenched prenylated peptide cleavage fluorescence; Q03530;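 active = fall in fluorescence gain of 50% or more versus controls, with final raw signal at or below 3038400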;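 also: plate controls were neutral control wells for no effect and wells lacking membranes for full effect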
# Target sequence (Q03530 whole entry, looked up): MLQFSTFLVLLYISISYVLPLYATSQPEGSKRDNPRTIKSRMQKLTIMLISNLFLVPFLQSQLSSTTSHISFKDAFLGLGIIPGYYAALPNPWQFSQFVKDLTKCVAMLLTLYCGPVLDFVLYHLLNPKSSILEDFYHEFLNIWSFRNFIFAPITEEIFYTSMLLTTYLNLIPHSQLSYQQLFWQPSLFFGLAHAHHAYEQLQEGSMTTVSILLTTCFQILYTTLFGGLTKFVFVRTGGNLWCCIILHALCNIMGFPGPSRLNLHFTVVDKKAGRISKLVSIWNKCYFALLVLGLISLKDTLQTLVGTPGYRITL
# Platelet DG rel: modulates dense granule release in human platelets; human platelet-rich plasma, SFLLRN dense granule ATP release, luminescence; inhibition, %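 (compounds screened at 7.5 µM in platelet-rich plasma)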; 300,000 compounds, 0.22% hits; AID 1663;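 active = mean replicate score, as percent of positive control, at or above 50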
# VLA-4 inh: inhibition in a human VLA-4 binding assay. 330,000 compounds, 0.2% hits. AID 2557. VLA-4 expressing cells, ligand binding flow cytometry. P13612. inhibition, % (about 7 µM as worked out from the volumes in the protocol); in the data active = inhibition above about 50%
# TAAR1 ag confirm: confirmation of human TAAR1 agonists. shares compounds with TAAR1 ag. CHO RD-HGA16 TAAR1, Fluo-8 calcium fluorescence; scaled: DMSO 0%, maximal phenethylamine 100%. activation, % at 3 µM. 2,400 compounds, 82% hits. AID 651783;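 active = activation above a cutoff set at the run's mean compound activation plus 3 SD, cut at about 39% in these data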
# Ga16 ag counter: nonselective agonism, TAAR1 counter-screen; shares compounds with TAAR1 ag; CHO-Ga16 parental, Fluo-8 calcium fluorescence; normalized to maximal ATP response, DMSO zero; activation, % at 3 µM; 2,400 compounds, 50% hits; AID 651787;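 active = activation above the run cutoff, the mean activation over all tested wells plus 3 SD, cut at about 12% in these data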;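 also: 0% = DMSO wells and 100% = maximal ATP response on the peak over basal ratio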
# TAAR1 desens: human TAAR1 agonist that also desensitizes the receptor; shares compounds with TAAR1 ag; CHO RD-HGA16 hTAAR1, Fluo-8 calcium, beta-PEA response inhibition; inhibition, % at 3 µM; 2,400 compounds, 46% hits;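 active = inhibition above the run cutoff, the mean inhibition of all test compounds plus 3 SD, cut at about 49% in these data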;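 also: beta-PEA stimulus applied at its EC80; loss of beta-PEA calcium signal after compound pretreatment read as receptor desensitization; 0% = DMSO with beta-PEA at EC80 and 100% = DMSO alone without agonist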
# Ga16 antag count: nonselective Ga16 antagonism, counter-screen | shares compounds with TAAR1 ag | CHO-Ga16 ATP-induced calcium, Fluo-8 fluorescence | inhibition, % at 3 µM | 2,400 compounds, 39% hits | AID 651952;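 active = inhibition above the plate's mean compound inhibition plus 3 SD, computed per plate, cut at about 22% in these data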;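 also: 0% = EC80 ATP with DMSO and 100% = DMSO wells without ATP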
# * marks the source's active call; other numbers are inactive results; i = inactive; nt = no result shown. Hits are enriched below; roughly 2.6% of the tested compounds scored in any of these assays.
SMILES,TAAR1 ag,TAAR1 antagonist,Rce1 inhib,Platelet DG rel,VLA-4 inh,TAAR1 ag confirm,Ga16 ag counter,TAAR1 desens,Ga16 antag count
C/C(=N\NC(=O)c1cc(O)ccc1O)c1cccc(NC(=O)c2cccc(Cl)c2)c1,19.0,44.7,i,2.0,-10.1,nt,nt,nt,nt
N#CC1=C(N)NC(SCc2ccccc2)=C(C#N)C12CCCC2,15.5,46.2,i,-12.1,6.3,nt,nt,nt,nt
Cc1cc(=O)oc2c3c(cc(OCC(=O)NCc4cccnc4)c12)OC(C)(C)CC3,1.6,-2.6,i,-1.0,19.2,nt,nt,nt,nt
CCOC(=O)C1CCCN(C(=O)c2cnn3c(C(F)(F)F)cc(-c4ccccc4)nc23)C1 (stereo not drawn),0.9,17.7,i,-3.0,-18.8,nt,nt,nt,nt
O=C(Nc1ccccc1)Nc1ccc2ncoc2c1,59.1*,6.3,i,-3.7,10.9,88.0*,8.8,61.3*,12.2
O=C(Cc1ccc(-c2ccccc2)cc1)NC1CCCC1,59.0*,-3.8,i,-6.1,37.5,14.0,7.1,1.9,12.8
CC1(C)O[C@@H]2C[C@H]3[C@@H]4CCC5=CC(=O)C=C[C@]5(C)[C@@]4(F)[C@@H](O)C[C@]3(C)[C@]2(C(=O)CO)O1,2.1,-21.6,i,nt,14.9,nt,nt,nt,nt
CCN(CC)c1ccc(/C=C(/C#N)c2nc3ccccc3[nH]2)c(OC(C)C)c1,92.0*,99.4*,i,-0.7,i,25.0,30.3*,65.2*,64.0*
COc1ccc(Cl)cc1C(=O)NNC(=S)NC(=O)c1cc(-c2ccccc2)nc2ccccc12,104.3*,74.7*,i,-5.1,-2.4,114.1*,96.2*,101.8*,86.7*
c1ccc2c(c1)CCCC2C1=NCCN1 (stereo not drawn),91.3*,92.3*,i,-3.0,30.9,93.2*,0.4,97.3*,11.3
CCCOc1ccc(C(=O)NNC(=S)NC(=O)c2cc(-c3ccc(Cl)cc3)nc3ccccc23)cc1,61.7*,85.3*,i,4.3,-8.8,105.4*,77.9*,102.6*,93.8*
CCOc1ccc(/C=N/NC(=O)c2nnn(-c3nonc3N)c2-c2ccc(OCC)cc2)cc1,66.3*,-14.9,i,5.0,7.7,57.4*,26.0*,9.3,13.8
O=C(COCC(=O)N/N=C/c1ccc(F)cc1)N/N=C/c1ccc(F)cc1,54.3*,7.2,i,25.8,-98.8,66.3*,0.5,42.3,14.1
Cc1ccc(CCNC(=O)c2coc3nc4ccccc4nc23)cc1,70.1*,8.1,i,2.8,-21.5,26.5,2.6,15.9,23.1*
O=C(C(=O)N1CCc2ccccc2C1)c1cn(CC(=O)N2CCCC2)c2ccccc12,50.0*,-0.4,i,-8.1,9.5,49.7*,2.8,10.5,10.5
CC(C)NC(=S)NC(=O)c1ccc(-c2ccccc2)cc1,49.1*,-4.2,i,-16.1,10.2,25.9,10.6,13.8,15.9
Nc1nc2ncccn2c1-c1ccc(C(F)(F)F)cc1,1.9,-11.0,nt,nt,nt,nt,nt,nt,nt
COc1ccc(NC(=O)N[C@H]2C=C[C@@H](CC(=O)NC3CCC3)O[C@@H]2CO)cc1,1.3,-5.2,nt,nt,nt,nt,nt,nt,nt
Cc1ccc(NS(=O)(=O)c2ccc(C(=O)NCC(c3ccco3)N3CCCCC3)cc2)cc1 (stereo not drawn),90.7*,63.1*,i,-14.1,9.1,72.6*,32.8*,35.4,28.3*
O=C(CN1C(=O)NC(Cc2ccccc2)C1=O)Nc1ccccc1F (stereo not drawn),1.1,1.1,nt,nt,39.7,nt,nt,nt,nt
CC(C)(C)c1ccc2c(c1)N(CC(=O)N1CCCC1)C(=O)CO2,0.3,-3.4,i,0.5,11.9,nt,nt,nt,nt
CCCSc1ccc(C(=O)Nc2ccc(F)cc2F)cn1,66.8*,28.8,i,12.8,-4.3,17.6,0.6,-12.1,1.8
COc1ccc2sc(-c3ccccc3OC)c(-c3ccc(OC)nc3)c2c1,0.2,12.0,nt,nt,11.4,nt,nt,nt,nt
CCc1ccc(NC(=O)CN2CCN(c3ccc(OC)cc3)CC2)cc1,-0.3,-10.9,nt,nt,nt,nt,nt,nt,nt
CC(=O)OCC(=O)C1(O)CCC2C3CCC4=CC(=O)CCC4(C)C3C(O)CC21C (stereo not drawn),2.4,2.1,nt,nt,nt,nt,nt,nt,nt
SMILES,TAAR1 ag,TAAR1 antagonist,Rce1 inhib,Platelet DG rel,VLA-4 inh,TAAR1 ag confirm,Ga16 ag counter,TAAR1 desens,Ga16 antag count
Cc1ccc(-n2sc3ccccc3c2=O)cc1,25.9,-0.6,i,17.1,14.5,nt,nt,nt,nt
O=C(Cc1ccccc1Cl)N/N=C/c1cccnc1,0.5,-10.3,i,-1.4,1.5,nt,nt,nt,nt
O=C(NCCCN1CCCC1=O)c1cc(S(=O)(=O)N2CCOCC2)ccc1Cl,2.1,-20.7,i,1.1,-2.8,nt,nt,nt,nt
CC1CN(C(NC(=O)C(C)(C)C)C(Cl)(Cl)Cl)CC(C)O1 (stereo not drawn),65.0*,18.8,i,1.7,-4.1,85.0*,3.0,30.5,-1.6
O=C(O)C1C2CCC(C2)C1C(=O)NCCc1ccccc1 (stereo not drawn),nt,nt,i,0.7,8.5,nt,1.6,nt,3.8
Cc1cc(/C=N/Nc2ncnc(N)c2[N+](=O)[O-])c(C)n1-c1ccccc1,72.8*,10.9,i,67.4*,-2.1,119.6*,48.8*,82.5*,16.4
CC(=O)Nc1ccc(Sc2ncccc2C(=O)Nc2ccc(OC(F)(F)F)cc2)cn1,138.8*,104.2*,nt,-15.1,0.4,143.0*,107.0*,104.3*,89.7*
CCC(=NCCc1ccccc1)C1=C(O)CCC1=O,86.5*,87.2*,i,4.6,4.5,103.6*,2.5,92.7*,-3.1
O=C(NCCc1ccccc1Cl)[C@@H]1CCCN1C(=O)[C@@H](NC(=O)N1CCOCC1)C1CCCCC1,57.2*,34.7,nt,nt,nt,74.4*,2.3,80.2*,5.7
CCCOC(=O)c1ccc2c(c1)C(=O)N(c1ccccc1)C2=O,68.1*,53.1*,nt,-25.4,6.8,15.1,6.1,24.3,19.3
Cc1cc2c(cc1C)C(c1ccccc1F)CC(=O)N2 (stereo not drawn),0.8,-7.9,i,0.5,8.7,nt,nt,nt,nt
